The target of test [1] is HIV-1 RT RNase H activity (wild type p66/p51) (Human immunodeficiency virus type 1, UniProt P03366). Kind of test: FRET-based RNase H assay, wild-type HIV-1 RT. Type of test: biochemical.
Another test deals with HIV-1 RT Tyr501Trp (Human immunodeficiency virus type 1 group M subtype B, UniProt P03366, Y1100W). Kind of test: FRET-based RNase H assay, Tyr501Trp RT. Type of test: biochemical.
Another test concerns the target HIV-1 RT Tyr501Az-Phe (Human immunodeficiency virus type 1, UniProt P03366, Y1100X). Kind of test: FRET-based RNase H assay, Tyr501Az-Phe RT. The class given is biochemical.
The target of another test is p66^501BpF/p51 RT (Human immunodeficiency virus type 1, UniProt P03366, Y1100X). Kind of test: FRET-based RNase H assay, Tyr501Bp-Phe RT. The note with it: for IC50: IC50, RNase H activity, Tyr501Bp-Phe RT. The class given is biochemical, HIV-1.
The target in test [2] is HIV-1 RT DNA polymerase activity (Human immunodeficiency virus type 1, UniProt P03366). Kind of test: DNA polymerase activity in the absence of pyrophosphorolysis. Type of test: biochemical. The settings on record: 50 μM, data not shown.
Test [3] has as its system wild-type RT / RNA-DNA hybrid complex. Kind of test: Electrophoretic mobility shift analysis, wild-type RT on RNA/DNA hybrid. The class given is binding, HIV-1. The settings on record: 50 μM; gel-mobility shift. In a few lines: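 Mobility-shift assay: RT 250 nM with RNA/DNA hybrid 50 nM (14 nt RNA–8 nt DNA chimera annealed to 22 nt DNA, mimicking tRNA primer removal) in 50 mM Tris/HCl pH 7.8, 50 mM NaCl. Test compound 0.6–50 μM. Complexes resolved by nondenaturing electrophoresis and detected by autoradiography.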

Another test concerns HIV-1 RNase H activity. Kind of test: Yonetani–Theorell analysis of RNase H inhibition. Type of test: biochemical. The note with it: NSC727447 0.25–16 μM, β-thujaplicinol 0.1–0.4 μM; substrate 250 nM, enzyme 4 nM. In a few lines: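 FRET RNase H assay: 18-nt 3'-fluorescein RNA annealed to 5'-dabcyl DNA (250 nM), enzyme 4 nM. Test compound at 0, 0.25, 0.5, 1, 2, 4, 8, 16 μM, each at β-thujaplicinol 0, 0.1, 0.2, 0.4 μM. Substrate added to start; fluorescence followed for 60 min. Inverse rate (ΔRFU/min) fitted to the Yonetani–Theorell equation to obtain interaction term γ.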

In a further test the target is Thr473Cys RT (Human immunodeficiency virus type 1 group M subtype B, UniProt P03366, T1072C). Kind of test: RNase H inhibition, Thr473Cys RT. The settings on record: Thr473 replaced with cysteine. Type of test: biochemical, HIV-1.
In test [4] the test system is HIV-1 RT variant with Cys38 and Cys280 removed from p66 and p51. Kind of test: RNase H inhibition, RT variant lacking Cys38 and Cys280. Type of test: biochemical. The settings on record: Cys38 and Cys280 removed from both subunits.

Values joined by “and” are separate entries in the source; they are usually repeats but may differ in a detail not shown here. Equal entries are not always repeated. Where two headings read alike, the source gives them in different places.

In turn, `CC(C)c1ccc(O)c(=O)c(O)c1` [β-thujaplicinol, reference compound] registered a half-maximal inhibitory concentration (IC50) in [1] of 0.25 ± 0.023 µM.
Regarding `NC(=O)c1c(N)sc2c1CCCCC2` [NSC727447, 2-amino-5,6,7,8-tetrahydro-4H-cyclohepta[b]thiophene-3-carboxamide], the IC50 in test [1] was 6.6 µM; on HIV-1 RT Tyr501Trp, 70.6 µM; on HIV-1 RT Tyr501Az-Phe, 89.6 µM; at p66^501BpF/p51 RT, 197 µM and 196 µM. Further, the “fold decrease in inhibitor potency vs wild type” value was ~ 11 fold on HIV-1 RT Tyr501Trp (Tyr501Trp RT vs wild type) and 14 fold at HIV-1 RT Tyr501Az-Phe (Tyr501Az-Phe RT vs wild type). For the same compound, the “fold resistance vs wild type” value on p66^501BpF/p51 RT (p66^501BpF/p51 RT vs wild type) is around 30 fold. Also, the “inhibition of DNA polymerase activity” value in test [2] is recorded as “insensitive to inhibition”. For the same compound, in [3], the “effect on affinity of RT for RNA/DNA substrate” value is recorded as “unaffected”. Also, in the test with HIV-1 RNase H activity, the “mode of interaction with β-thujaplicinol (NSC18806), Yonetani–Theorell” value was “mutually exclusive inhibitors”. Also, the “sensitivity of mutant enzyme to inhibitor vs wild type” value on Thr473Cys RT is “increased sensitivity”. Also, the “sensitivity of mutant enzyme to inhibitor” value in test [4] was “retained sensitivity”.
As for manicol [reference compound], the IC50 in test [1] (read-out: IC50, RNase H activity, wild-type RT, FRET substrate) was 0.6 ± 0.09 µM.
Take `Cc1sc(NC(=O)c2ccco2)c(C(N)=O)c1C` [NSC727448, N-[3-(aminocarbonyl)-4,5-dimethyl-2-thienyl]-2-furancarboxamide]: the IC50 was around 5.5 µM in [1] and around 220 µM at p66^501BpF/p51 RT.

Values taken from article PMC2941776 (ACS chemical biology, 2008).
